Data set [1] is described as follows: Plasma concentration in BALB/c mouse subcutaneously infected with bioluminescent PpyRE9h expressing Trypanosoma cruzi Tulahuen […] at 50 mg/kg, po twice daily measured immediately before seventh dose.
A short description of data set [2]: Fraction unbound in Swiss Webster mouse plasma at 2 uM by LC-MS/MS analysis. The data set is classed as ADME, cell-free. The essentials:
(§1)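 Plasma protein binding measured in 100% mouse plasma, giving % recovery and % fraction unbound. Propranolol control included in every experiment.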

Data set [3] deals with Trypanosoma brucei brucei. Nature of the data set: Antitrypanosomal activity against Trypanosoma brucei brucei BF427 after 48 hrs by Alamar Blue-based assay. Type of data set: functional. Particulars: BF427, 48 h. On the technique in general: The colour change of resazurin is a common sign of viable cells or microbes.
Data set [4] in a line: Cmax in Swiss Webster mouse at 50 mg/kg, po by LC-MS/MS analysis. The data set is classed as ADME, organism-based. Also noted: dose 50 mg/kg, route oral. As to conditions: in vivo. The essentials:
(§2)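 Oral single dose of 50 mg/kg to mice (n=3). Blood sampled at time points up to 24 h. Cmax and AUC reported as average ± SEM.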

For another data set, the system named is Liver. The data set can be described thus: Stability of the compound in mouse liver microsomes assessed as compound remaining by LC-MS/MS method. The data set is classed as ADME, microsome. In a few lines: (§3)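 Incubation with mouse liver microsomes, run in duplicate. Testosterone and dextromethorphan included as controls in each assay.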
(In general: Liver microsomes are a subcellular fraction often used to study metabolism.)

Data set [5] is described as follows: Ratio of drug level in Swiss Webster mouse brain to plasma at 5 mg/kg, ip measured after 1 hr by LC-MS/MS analysis. As to conditions: read-out: BPR. The data set is classed as ADME, organism-based. In a few lines: (§4)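 Mice in groups of three got a single 5 mg/kg ip dose. Animals were sacrificed 1 h postdose, and brain and plasma were collected for analysis. Brain:plasma ratio was calculated from the mean concentrations.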

Data set [6] can be described thus: Plasma concentration in BALB/c mouse subcutaneously infected with bioluminescent PpyRE9h expressing Trypanosoma cruzi Tulahuen tryptomastigotes at 50 mg/kg, po twice daily measured 6 hrs post seventh dose. The data set is classed as ADME, organism-based. The essentials:
(§5)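 Infected Balb/c mice on the twice-daily 50 mg/kg oral regimen. Tail blood collected at the 7th dose, immediately before and 1 h and 6 h after administration (n=3).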

Data set [7] can be described thus: Solubility of the compound in PBS at pH 6.5 at 50 uM after overnight incubation by LC-MS/MS method. The data set is classed as physicochemical. The essentials: (§6)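 Solubility measured at pH 7.4, 6.5 and 2.0.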
Data set [8] in a line: Solubility of the compound in PBS at pH 7.4 at 50 uM after overnight incubation by LC-MS/MS method. Type of data set: physicochemical. The essentials:
as §6

The nature of data set [9]: Plasma concentration in Swiss Webster mouse at 5 mg/kg, ip after 1 hr by LC-MS/MS analysis. The data set is classed as ADME, organism-based. The essentials: as §4
Data set [10] in a line: Drug level in Swiss Webster mouse brain at 5 mg/kg, ip after 1 hr by LC-MS/MS analysis. Particulars: read-out: Drug uptake. The data set is classed as ADME, organism-based. In a few lines: as §4
The nature of data set [11]: AUC in Swiss Webster mouse at 50 mg/kg, po by LC-MS/MS analysis. As to conditions: in vivo. The data set is classed as ADME, organism-based. In a few lines:
as §2

Data set [12] is described as follows: Protein binding in Swiss Webster mouse plasma assessed as drug recovery at 2 uM by LC-MS/MS analysis. Particulars: read-out: Drug recovery. Type of data set: ADME, cell-free. In a few lines:
as §1

Data set [13] has as its system Trypanosoma cruzi. Nature of the data set: Antitrypanosomal activity against Trypanosoma cruzi Tulahuen amastigotes infected in mouse 3T3 cells after 6 days by beta galactosidase reporter asay. Type of data set: functional, cell-based. As to conditions: NIH3T3, 144 h.
A short description of data set [14]: Cytotoxicity against human CRL8155 cells after 48 hrs by Alamar Blue-based assay. Type of data set: cell-based. As to conditions: CRL8155, 48 h. In a few lines: (§7)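 Cytotoxicity tested against human lymphoblasts CRL-8155 and hepatocytes HepG2. Highest concentration tested was 50 µM.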
The test system of a further data set is Mus musculus. Nature of the data set: Toxicity in BALB/c mouse infected with bioluminescent PpyRE9h expressing Trypanosoma cruzi Tulahuen […] at 50 mg/kg, po twice daily for 5 days measured after 6 weeks. Type of data set: organism-based. Particulars: in vivo, 1008 h. In a few lines:
(§8)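 Balb/c mice infected SC on day 0 with 2x10^4 T. cruzi Tulahuen trypomastigotes expressing red-shifted luciferase (PpyRE9h). Oral dosing at 50 mg/kg twice daily on days 7-11 post-infection. D-luciferin (120 mg/kg) injected SC, mice anesthetized and imaged by IVIS 10-15 min later, at time points out to 42 days. Mice observed for toxicity.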

Data set [15] is described as follows: Plasma concentration in BALB/c mouse subcutaneously infected with bioluminescent PpyRE9h expressing Trypanosoma cruzi Tulahuen […] at 50 mg/kg, po twice daily measured 1 hr post seventh dose. Type of data set: ADME, organism-based. The essentials: as §5
The nature of data set [16]: Half life in mouse liver microsomes by LC-MS/MS method. Type of data set: ADME, microsome. The essentials:
as §3

The subject of a further data set is HepG2. The data set can be described thus: Cytotoxicity against human HepG2 cells after 48 hrs by Alamar Blue-based assay. Type of data set: cell-based. Particulars: HepG2, 48 h. In a few lines: as §7
In data set [17] the test system is Trypanosoma cruzi. Nature of the data set: Antitrypanosomal activity against bioluminescent PpyRE9h expressing Trypanosoma cruzi Tulahuen […] infected subcutaneously in BALB/c mouse assessed as suppression of Trypanosoma cruzi infection at 50 mg/kg, po twice daily for 5 days measured after 6 weeks by IVIS imaging analysis. Type of data set: functional, organism-based. In a few lines:
as §8

The nature of data set [18]: Solubility of the compound in HCl at pH 2.0 at 50 uM after overnight incubation by LC-MS/MS method. The data set is classed as physicochemical. In a few lines:
as §6

The structures appear in SMILES notation. Converted amounts (≈) assume the structure as drawn. The source made the active and inactive calls. Some results are limits rather than exact numbers.

The fraction unbound is free concentration divided by total concentration. Broadly, the EC50 is the concentration that produces a half-maximal response. In general, EC90 refers to the concentration needed for an effect of 90%. High values mean weaker potency, low ones greater potency. For orientation: Cmax means the peak of the concentration-time curve. By solubility is commonly meant how much of the substance goes into solution per volume. Lower therefore signals little dissolved substance. As a reminder, the AUC is concentration integrated over time. A high value points to more exposure. The term half-life denotes the time needed for the level to fall by half in the phase considered. The low end stands for rapid decline, the high end for slow decline.

In turn, `O=C(Nc1cc2nc(-c3ccc(F)c(F)c3)cn2cn1)N1CC[C@H](F)C1` yielded a concentration at 0 hr in [1] of 4.8 µM. Further, the fraction unbound at 2 µM in data set [2] worked out at 0.099. Besides, the EC50 in data set [3] is 0.02 µM; in the data set on Trypanosoma cruzi [13], 0.09 µM; in data set [14], > 50 µM; in the data set with HepG2, > 50 µM. In addition, the values for the EC90 (in data set [3]; in the data set on Trypanosoma cruzi [13]) were 0.05 µM and 0.15 µM, respectively. The peak level in data set [4] (Cmax) was 5.7 µM. The Stability in the data set on Liver was found to be 96%. Besides, the Kp at 1 h in data set [5] amounted to 0.856. This compound returned a concentration at 6 h in [6] of 5.8 µM. Further, the solubility at 50 µM came out at 2.4 µM (≈ 0.867 µg/mL) in data set [7], 2.1 µM (≈ 0.759 µg/mL) in [8] and 1.6 µM (≈ 0.578 µg/mL) in data set [18]. Besides, the concentration at 1 h in [9] was found to be 1.31 µM; in data set [10], 1.12 µM; in data set [15], 9 µM. The AUC in [11] was 59.8 µM·h. For the same compound, the recovery at 2 µM in [12] worked out at 56.1%. In addition, the Activity result in the data set on Mus musculus is given as “Non-Toxic”. In addition, in data set [16], the half-life is > 1 h. Moreover, the result in the data set on Trypanosoma cruzi [17] was Active.

These data come from ChEMBL document CHEMBL4033772, “New Class of Antitrypanosomal Agents Based on Imidazopyridines” (ACS Med Chem Lett, 2017).
